Data reported in article PMC5079537 (Cancer cell, 2016).

Legend:
MDM2 RING protein [1] = molecular target: T1, MDM2 RING protein (Homo sapiens, UniProt Q00987); test: Fluorescent titration binding assay
Method in brief: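 Binding to GST-MDM2 RING protein measured by fluorescence titration, using the protein's intrinsic fluorescence (excitation 280 nm, emission 335 nm). Protein titrated with increasing test compound concentrations. Relative change in fluorescence intensity traced and normalised to derive binding Kd.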

[2] = tested on: NBMM cells (normal human hematopoiesis); test: Clonogenic analyses for CFU-GM and BFU-E; format: cell-based; conditions: colonies after 14 days
[3] = tested on: human normal bone marrow mononuclear (NBMM) cells; test: WST cytotoxic assay on normal bone marrow cells; format: cell-based
Method in brief: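 Normal human bone marrow mononuclear cells came from five consenting donors under IRB approval. Cells in 96-well plates got a range of test compound concentrations for 20 hr, then WST (25 μg/well) for another 4 hr. OD read at 450 nm against 620 nm reference. Mean ± SD of three independent experiments.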

[4] = tested on: 12 cancer cell lines (6 ALL and 6 NB); format: cell-based; conditions: 24 hr
XIAP IRES [5] = test: Fluorescent titration binding assay; conditions: read-out: binding Kd to XIAP IRES
Method in brief: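 Fluorescence-labelled XIAP IRES RNA (excitation 485 nm, emission 530 nm) titrated with increasing test compound concentrations. Relative change in fluorescence intensity traced and normalised to derive binding Kd.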

[6] = tested on: caspases 3, 7 and 9, PARP; test: Western blot and ELISA for caspase activation and PARP cleavage; format: cell-based, human; conditions: ALL and NB cells
Method in brief: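 Western blot of caspase-3 activation and PARP cleavage in cancer cells treated with test compounds at 1 or 10 μM, or a control compound at 10 μM, over a time course. Cells were lysed in 50 mM Tris pH 7.6, 150 mM NaCl, 1% NP-40 with phosphatase and protease inhibitors. Lysates were run on SDS-PAGE, transferred to nitrocellulose, probed with specific antibodies and detected by chemiluminescence.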

[7] = tested on: MDM2 and XIAP expression in ALL and NB cells; test: Western blot for MDM2 and XIAP expression in cancer cells; format: cell-based, human
Method in brief: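 MDM2-overexpressing ALL lines (EU-1, EU-3) and NB lines (SH-EP1, NB-1691) were treated with test compounds for 24 hr. Time-course and dose-response runs were done in EU-1. Lysis was in Tris pH 7.6/NaCl/1% NP-40 buffer with phosphatase and protease inhibitors. Lysates were resolved by SDS-PAGE, transferred to nitrocellulose, probed for MDM2 and XIAP, and detected by chemiluminescence.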

[8] = tested on: endogenous MDM2 in cancer cells; test: IP-Western blot for ubiquitination of endogenous MDM2; format: cell-based, human
Method in brief: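 EU-1 cells treated with 10 μM test compound or a control compound. Lysed in Tris pH 7.6/NaCl/NP-40 buffer with protease and phosphatase inhibitors, cleared, then immunoprecipitated with anti-MDM2 on protein G/protein A-agarose. Immunoprecipitates run on SDS-PAGE, transferred to nitrocellulose, probed with anti-ubiquitin and detected by chemiluminescence.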

XIAP IRES [9] = test: Dicistronic reporter assay; format: cell-based; conditions: dicistronic plasmid pRL-xi-FL
p53 in EU-1 cells [10] = test: CHX pulse-chase assay, p53 turnover; format: cell-based, human; conditions: control less than 30 min
[11] = tested on: EU-1 leukemia cells in SCID mice; test: EU-1 leukemia xenograft in SCID mice; format: in vivo
MDM2 RING protein [12] = molecular target: T1, MDM2 RING protein; test: ITC binding assay; conditions: read-out: binding Kd to MDM2 RING protein
MYCN IRES = test: Dicistronic reporter assay, control IRES; format: cell-based
[13] = tested on: Hsd:ICR (CD-1) normal mice; test: Maximum tolerated dose; format: in vivo; conditions: doses between 25 and 200 mg/kg i.p., 3 days/week x 2 courses
p53 in EU-1 cells [14] = test: Western blot for p53 expression; format: cell-based, human; conditions: 1 μM MX3 or 10 μM MX69, 2 to 8 hr after treatment
[15] = tested on: Hsd:ICR (CD-1) normal mice; conditions: 100 mg/kg
MDM2 in EU-1 cells = test: CHX pulse-chase assay, MDM2 turnover; format: cell-based, human; conditions: 10 μM for 4 hr, control greater than 90 min
EU-1 cells = test: Annexin-V FITC staining for apoptosis; format: cell-based, human; conditions: 10 μM
Method in brief: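 EU-1 cells treated with 10 μM test compound were washed in PBS and stained with FITC-annexin V and 7-AAD using a kit per the maker's protocol. Read by fluorescence microscopy (annexin V green, 7-AAD red) and by flow cytometry. For flow quantitation, cells were treated for 24 hr. Mean of three independent experiments, bars ± SD.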

T1 sequence (Q00987 438-479 limits assumed): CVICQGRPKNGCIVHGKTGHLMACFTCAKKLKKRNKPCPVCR

SMILES: O=C1c2c(O)ccc(O)c2C(=O)c2c(NCCNCCO)ccc(NCCNCCO)c21 [MX3, mitoxantrone, reference compound]
- binding to MDM2 RING protein (MDM2 RING protein [1]): neither of these leads bound
- inhibitory effect on BFU-E ([2]; 1 μM): severe inhibitory effects
- cell survival of NBMM ([3]; 2 μM, 24 hr): about 50%
- cytotoxic effect [4]: most potent cytotoxic effect
- Kd (XIAP IRES [5]): 5.26 µM
- activation of caspases 3, 7 and 9 and cleavage of PARP [6]: activation of these caspases and cleavage of PARP were detected
- inhibition of MDM2 and XIAP protein expression [7]: inhibited expression of both MDM2 and XIAP
- ubiquitination of endogenous MDM2 [8]: induced ubiquitination

SMILES: Cc1ccc(NS(=O)(=O)c2ccc3c(c2)C2C=CCC2C(c2ccc(C(=O)O)cc2)N3)cc1C (stereo not drawn) [MX69]
- XIAP IRES-mediated translation of firefly luciferase (XIAP IRES [9]): inhibited
- Kd (MDM2 RING protein [1]; read-out: binding Kd to MDM2 RING protein): 2.34 µM
- p53 half-life (p53 in EU-1 cells [10]): remarkably increased
- mice that died within 98–143 days after inoculation ([11]; 50 mg/kg i.p.): Forty
- mice that died within 98–143 days after inoculation ([11]; 75 mg/kg i.p.): 20%
- adverse effects (body weight, fur pattern) ([11]; up to 40-days post-treatment): no adverse effects
- inhibitory effect on BFU-E ([2]; 10 μM): little inhibitory effect
- inhibitory effect on CFU-GM ([2]; 10 μM): little inhibitory effect
- Kd (MDM2 RING protein [12]): 2.75 µM
- activity on the MYCN IRES (MYCN IRES): no activity
- cell survival of NBMM ([3]; 2–8 μM for 24 hr): over 90%
- cytotoxic effect [4]: significant cytotoxic effect
- tolerability, deaths by day 30 [13]: well tolerated, with no deaths
- p53 protein levels (p53 in EU-1 cells [14]): significantly increased
- ALT [15]: no significant increases
- AST [15]: no significant increases
- BUN [15]: no significant increases
- PLT [15]: no significant decreases
- WBC [15]: no significant decreases
- histopathology of heart, liver and kidney [15]: no evidence of toxicity
- MDM2 half-life (MDM2 in EU-1 cells): < 30 min
- activation of caspases 3, 7 and 9 and cleavage of PARP [6]: activation of these caspases and cleavage of PARP were detected
- inhibition of MDM2 and XIAP protein expression [7]: inhibited expression of both MDM2 and XIAP
- Annexin-V positive cells (EU-1 cells): over 90%
- ubiquitination of endogenous MDM2 [8]: induced ubiquitination
